The source of these data is ChEMBL document CHEMBL1131073, “Structure-activity study of the nociceptin(1-13)-NH2 N-terminal tetrapeptide and discovery of a nociceptin receptor antagonist” (J Med Chem, 1998).

Type in all cases: functional
For assay [1], the species on record is Mus musculus. The experiment in a line: The maximal effect induced by an agonist expressed as percent inhibition of electrically induced twitches. In short, it runs like this:
(§1)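 Vas deferens from Swiss male mice (25–30 g), prepared per Hughes, in Mg2+-free Krebs (95% O2/5% CO2, pH 7.4) at 33 °C, 0.3 g resting tension. Field stimulation via platinum ring electrodes: supramaximal 1-ms pulses, 0.1 Hz. Isotonic twitch recording. After ~2 h equilibration, cumulative concentration–response curves in 0.5 log steps. Mean ± SEM of at least four experiments; pEC50 with 95% confidence limits.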

For assay [2], the species on record is Mus musculus. The assay is described as follows: The maximal effect induced by an agonist expressed as percent inhibition of electrically induced twitches;I = Inactive at 10 uM. An outline of the steps:
as §1

The species entered for assay [3] is Mus musculus. The assay is described as follows: Antagonist effect in the electrically stimulated mouse vas deferens;I = Inactive at 10 uM.
Assay [4] is filed under the species Mus musculus. The experiment in a line: Agonist effect in the electrically stimulated mouse vas deferens.;I = Inactive at 10 uM. An outline of the steps: as §1
The species named for assay [5] is Mus musculus. The assay is described as follows: Antagonist effect in the electrically stimulated mouse vas deferens; Inactive at 10 uM.
The species named for assay [6] is Mus musculus. The experiment in a line: Agonist effect in the electrically stimulated mouse vas deferens. (CL95%). In short, it runs like this:
as §1

For assay [7], the species on record is Mus musculus. The assay is described as follows: The maximal effect induced by an agonist expressed as percent inhibition of electrically induced twitches. In short, it runs like this:
as §1

The species entered for assay [8] is Mus musculus. The experiment in a line: The maximal effect induced by an agonist expressed as percent inhibition of electrically induced twitches; Inactive at 10 uM. In short, it runs like this: as §1
The species named for assay [9] is Mus musculus. The experiment in a line: Agonist effect in the electrically stimulated mouse vas deferens. (CL95%); Inactive at 10 uM. In short, it runs like this:
as §1

Assay [10] is filed under the species Mus musculus. The assay is described as follows: Antagonist effect in the electrically stimulated mouse vas deferens. The settings on record: read-out: pA2 (converted).

Active and inactive are the calls of the source. No cut-off for these calls is given here. Numbered stars: 1 amine (or outer) side, 2 acyl side, 3 side chain; on linkers, the order of the positions; unused ones are H or OH. Square brackets hold non-standard residues; d marks the D form. Peptide text beside a SMILES is read from it. X1 = N[C@@H](Cc1ccccc1)CN(CC(=O)[*:2])[*:1]; Ava = NCCCCC(=O)O; GABA = NCCCC(=O)O; βAla = NCCC(=O)O

For `C[C@H](NC(=O)CNC(=O)[C@@H](NC(=O)[C@H](Cc1ccccc1)NC(=O)CNC(=O)CNC(=O)[C@@H](N)Cc1ccccc1)[C@@H](C)O)C(=O)N[C@@H](CCCNC(=N)N)C(=O)N[C@@H](CCCCN)C(=O)N[C@@H](CO)C(=O)N[C@@H](C)C(=O)N[C@@H](CCCNC(=N)N)C(=O)N[C@@H](CCCCN)C(N)=O`, the Emax in the assay filed under Mus musculus [1] is given as -84.

For the molecule `C[C@H](NC(=O)CNC(=O)[C@@H](NC(=O)[C@H](Cc1ccccc1)NC(=O)CNC(=O)[C@@H](Cc1ccccc1)NC(=O)[C@@H](N)Cc1ccccc1)[C@@H](C)O)C(=O)N[C@@H](CCCN=C(N)N)C(=O)N[C@@H](CCCCN)C(=O)N[C@@H](CO)C(=O)N[C@@H](C)C(=O)N[C@@H](CCCN=C(N)N)C(=O)N[C@@H](CCCCN)C(N)=O`, in the assay listed under Mus musculus [2], the Emax entry was “inactive”. Moreover, the pA2 result in the assay filed under Mus musculus [3] was “inactive”. Besides, the “Log EC50” value in the assay filed under Mus musculus [4] was “inactive”.

Consider `C[C@H](NC(=O)CNC(=O)[C@@H](NC(=O)[C@H](Cc1ccccc1)NC(=O)CNC(=O)[C@H](Cc1ccccc1)NC(=O)[C@@H](N)Cc1ccccc1)[C@@H](C)O)C(=O)N[C@@H](CCCN=C(N)N)C(=O)N[C@@H](CCCCN)C(=O)N[C@@H](CO)C(=O)N[C@@H](C)C(=O)N[C@@H](CCCN=C(N)N)C(=O)N[C@@H](CCCCN)C(N)=O`, for which the Emax entry in the assay listed under Mus musculus [2] was “inactive”. The pA2 entry in the assay listed under Mus musculus [3] is “inactive”. Moreover, the “Log EC50” value in the assay filed under Mus musculus [4] is “inactive”.

By EC50 is commonly meant the concentration giving half of the maximal effect. The low end stands for greater potency, the high end for weaker potency. With `C[C@H](NC(=O)CNC(=O)[C@@H](NC(=O)[C@H](Cc1ccccc1)NC(=O)[C@@H](Cc1ccccc1)NC(=O)CNC(=O)[C@@H](N)Cc1ccccc1)[C@@H](C)O)C(=O)N[C@@H](CCCN=C(N)N)C(=O)N[C@@H](CCCCN)C(=O)N[C@@H](CO)C(=O)N[C@@H](C)C(=O)N[C@@H](CCCN=C(N)N)C(=O)N[C@@H](CCCCN)C(N)=O` (H-FG[dF]FTGARKSARK-NH2), the pA2 entry in the assay filed under Mus musculus [5] was “inactive”. In addition, a half-maximal effect in the assay filed under Mus musculus [6] (EC50) was put at 2090 nM. In the assay listed under Mus musculus [7], this molecule registered an Emax of -75.

As to `C[C@H](NC(=O)CNC(=O)[C@@H](NC(=O)[C@H](Cc1ccccc1)NC(=O)CCCCNC(=O)[C@@H](N)Cc1ccccc1)[C@@H](C)O)C(=O)N[C@@H](CCCN=C(N)N)C(=O)N[C@@H](CCCCN)C(=O)N[C@@H](CO)C(=O)N[C@@H](C)C(=O)N[C@@H](CCCN=C(N)N)C(=O)N[C@@H](CCCCN)C(N)=O` (H-F[Ava]FTGARKSARK-NH2), the Emax result in the assay listed under Mus musculus [8] is “inactive”. Further, the pA2 entry in the assay filed under Mus musculus [5] is “inactive”. The “Log EC50” value in the assay listed under Mus musculus [9] was “inactive”.

Turning to `C[C@H](NC(=O)CNC(=O)[C@@H](NC(=O)[C@H](Cc1ccccc1)NC(=O)CCCNC(=O)[C@@H](N)Cc1ccccc1)[C@@H](C)O)C(=O)N[C@@H](CCCN=C(N)N)C(=O)N[C@@H](CCCCN)C(=O)N[C@@H](CO)C(=O)N[C@@H](C)C(=O)N[C@@H](CCCN=C(N)N)C(=O)N[C@@H](CCCCN)C(N)=O` (H-F[GABA]FTGARKSARK-NH2), in the assay listed under Mus musculus [8], the Emax result is “inactive”. For the same molecule, the pA2 result in the assay filed under Mus musculus [5] was “inactive”. For the same molecule, in the assay filed under Mus musculus [9], the “Log EC50” value is “inactive”.

In the case of `C[C@H](NC(=O)CNC(=O)[C@@H](NC(=O)[C@H](Cc1ccccc1)NC(=O)CCNC(=O)[C@@H](N)Cc1ccccc1)[C@@H](C)O)C(=O)N[C@@H](CCCN=C(N)N)C(=O)N[C@@H](CCCCN)C(=O)N[C@@H](CO)C(=O)N[C@@H](C)C(=O)N[C@@H](CCCN=C(N)N)C(=O)N[C@@H](CCCCN)C(N)=O` (H-F[βAla]FTGARKSARK-NH2), the Emax result in the assay listed under Mus musculus [8] is “inactive”. In addition, the pA2 result in the assay listed under Mus musculus [5] is “inactive”. In addition, the “Log EC50” value in the assay filed under Mus musculus [9] was “inactive”.

`C[C@H](NC(=O)CNC(=O)[C@@H](NC(=O)[C@H](Cc1ccccc1)NC(=O)CNC(=O)CNC[C@@H](N)Cc1ccccc1)[C@@H](C)O)C(=O)N[C@@H](CCCN=C(N)N)C(=O)N[C@@H](CCCCN)C(=O)N[C@@H](CO)C(=O)N[C@@H](C)C(=O)N[C@@H](CCCN=C(N)N)C(=O)N[C@@H](CCCCN)C(N)=O` (H-[X1]GFTGARKSARK-NH2): in the assay listed under Mus musculus [8], the Emax result is “inactive”. Also, in the assay listed under Mus musculus [10], the Kb is 178 nM. Further, the “Log EC50” value in the assay listed under Mus musculus [9] is “inactive”.

In turn, `CC(NC(=O)CNC(=O)[C@@H](NC(=O)[C@H](Cc1ccccc1)NC(=O)CNC(=O)C(C)NC(=O)[C@@H](N)Cc1ccccc1)[C@@H](C)O)C(=O)N[C@@H](CCCN=C(N)N)C(=O)N[C@@H](CCCCN)C(=O)N[C@@H](CO)C(=O)NC(C)C(=O)N[C@@H](CCCN=C(N)N)C(=O)N[C@@H](CCCCN)C(N)=O` (stereo in doubt) yielded an Emax in the assay filed under Mus musculus [1] of -81. The molecule further gave an EC50 in the assay listed under Mus musculus [6] of 1000 nM.

For `C[C@H](NC(=O)CNC(=O)[C@@H](NC(=O)C(Cc1ccccc1)NC(=O)CNC(=O)CNC[C@H](N)Cc1ccccc1)[C@@H](C)O)C(=O)N[C@@H](CCCN=C(N)N)C(=O)N[C@@H](CCCCN)C(=O)N[C@@H](CO)C(=O)N[C@@H](C)C(=O)N[C@@H](CCCN=C(N)N)C(=O)N[C@@H](CCCCN)C(N)=O` (stereo in doubt), the Emax entry in the assay filed under Mus musculus [8] is “inactive”. In the assay filed under Mus musculus [5], the pA2 result was “inactive”. For the same molecule, in the assay filed under Mus musculus [9], the “Log EC50” value is “inactive”.

`CC(C)C[C@H](NC(=O)[C@H](CCCCN)NC(=O)[C@H](CCCNC(=N)N)NC(=O)[C@H](C)NC(=O)[C@H](CO)NC(=O)[C@H](CCCCN)NC(=O)[C@H](CCCNC(=N)N)NC(=O)[C@H](C)NC(=O)CNC(=O)[C@@H](NC(=O)[C@H](Cc1ccccc1)NC(=O)CNC(=O)CNC(=O)[C@@H](N)Cc1ccccc1)[C@@H](C)O)C(=O)N[C@@H](C)C(=O)N[C@@H](CC(N)=O)C(=O)N[C@@H](CCC(N)=O)C(=O)O` [NOCICEPTIN] gave an Emax in the assay listed under Mus musculus [1] of -83.

In the case of H-FFTGARKSARK-NH2, the Emax result in the assay listed under Mus musculus [8] is “inactive”. The pA2 entry in the assay listed under Mus musculus [5] was “inactive”. In the assay filed under Mus musculus [9], the “Log EC50” value is “inactive”.

For H-FGFFTGARKSARK-NH2, in the assay filed under Mus musculus [8], the Emax entry is “inactive”. Further, in the assay listed under Mus musculus [5], the pA2 result was “inactive”. Also, the “Log EC50” value in the assay filed under Mus musculus [9] was “inactive”.

Turning to H-FGGGFTGARKSARK-NH2, the Emax in the assay listed under Mus musculus [1] is -73. For the same molecule, the pA2 entry in the assay filed under Mus musculus [5] is “inactive”. The molecule further showed an EC50 in the assay listed under Mus musculus [6] of 3240 nM.

For the molecule H-FPFTGARKSARK-NH2, the Emax entry in the assay listed under Mus musculus [8] was “inactive”. Further, the pA2 entry in the assay filed under Mus musculus [5] is “inactive”. The “Log EC50” value in the assay listed under Mus musculus [9] is “inactive”.
